# Experimental data from ChEMBL document CHEMBL4390662, “Design, synthesis and biological evaluation of novel α-acyloxy carboxamides via Passerini reaction as caspase 3/7 activators” (Eur J Med Chem, 2019).
# The source made the active and inactive calls. The rule behind the calls is not given here.
# How the values were obtained:
# NFS-60 [1] = assay: Induction of caspase-independent apoptosis in mouse NFS60 cells assessed as AIF1 release level using tetramethylbenzidine as substrate incubated for 1 hr by ELISA (reference value: 2.37 +/- 0.035 ng/ml); type: functional
# Outline: (§1)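 Extracts of untreated and treated cells added to anti-AIF1-coated wells. Incubated 1 h with HRP-conjugated antibody, washed, then TMB substrate added. Reaction stopped after 10 min and read at 450 nm. AIF1 reported in ng/mL, mean ± SEM.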
# MCF7 [2] = assay: Induction of apoptosis in human MCF7 cells assessed as induction of cell shrinkage by phase contrast inverted fluorescence microscopy; type: functional, cell-based
# HepG2 [3] = assay: Induction of caspase-independent apoptosis in human HepG2 cells assessed as AIF1 release level using tetramethylbenzidine as substrate incubated for 1 hr by ELISA (reference value: 1.18 +/- 0.06 ng/ml); type: functional; outline: as §1
# HepG2 [4] = assay: Induction of apoptosis in human HepG2 cells assessed as late apoptotic cells level at IC50 incubated for 72 hrs by annexin V/propidium iodide staining based flow cytometry (reference value: 0.1%); type: functional
# NFS-60 [5] = assay: Induction of apoptosis in mouse NFS60 cells assessed as induction of cell shrinkage by phase contrast inverted fluorescence microscopy; type: functional, cell-based
# HepG2 [6] = assay: Induction of apoptosis in human HepG2 cells assessed as early apoptotic cells at IC50 incubated for 72 hrs by annexin V/propidium iodide staining based flow cytometry (reference value: 0.78 +/- 0.09%); type: functional
# MCF7 [7] = assay: Induction of apoptosis in human MCF7 cells assessed as early apoptotic cells level at IC50 incubated for 72 hrs by annexin V/propidium iodide staining based flow cytometry (reference value: 0.01%); type: functional
# NFS-60 [8] = assay: Cytotoxicity against mouse NFS60 cells assessed as cell growth inhibition incubated for 72 hrs by MTT assay; type: functional, cell-based; conditions: NFS-60, 72 h
# Outline: (§2)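 Cells grown in RPMI-1640 with 10% FBS and seeded at 5×10^3 per well. After 24 h, serial concentrations given for 72 h at 37°C, 5% CO2. Then 5 mg/mL MTT stock added for 3 h, formazan dissolved in DMSO, A570 read. IC50 calculated from the curves.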
# MCF7 [9] = assay: Induction of apoptosis in human MCF7 cells assessed as late apoptotic cells at IC50 incubated for 72 hrs by annexin V/propidium iodide staining based flow cytometry (reference value: 0.01 +/- 0.001%); type: functional
# MCF7 [10] = assay: Cytotoxicity against human MCF7 cells assessed as cell growth inhibition incubated for 72 hrs by MTT assay; type: functional, cell-based; conditions: MCF7, 72 h; outline: as §2
# [11] = Selectivity index, ratio of IC50 for human WI38 cells to IC50 for mouse NFS60 cells
# Outline: (§3)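 SI calculated as IC50 on normal Wi-38 fibroblasts divided by IC50 on the cancer cell line. Both came from 72 h MTT assays.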
# MCF7 [12] = assay: Potency index, ratio of doxorubicin IC50 to test compound IC50 against human MCF7 cells; type: functional
# MCF7 [13] = assay: Induction of apoptosis in human MCF7 cells assessed as necrotic cells level at IC50 incubated for 72 hrs by annexin V/propidium iodide staining based flow cytometry (reference value: 0.48%); type: functional
# HepG2 [14] = assay: Induction of apoptosis in human HepG2 cells assessed as induction of cell shape loss by phase contrast inverted fluorescence microscopy; type: functional, cell-based
# MCF7 [15] = assay: Induction of apoptosis in human MCF7 cells assessed as late apoptotic cells level at IC50 incubated for 72 hrs by annexin V/propidium iodide staining based flow cytometry (reference value: 0.01%); type: functional
# MCF7 [16] = assay: Induction of apoptosis in human MCF7 cells assessed as early apoptotic cells at IC50 incubated for 72 hrs by annexin V/propidium iodide staining based flow cytometry (reference value: 0.47 +/- 0.01%); type: functional
# MCF7 [17] = assay: Induction of apoptosis in human MCF7 cells assessed as viable cells level at IC50 incubated for 72 hrs by annexin V/propidium iodide staining based flow cytometry (reference value: 99.5%); type: functional
# NFS-60 [18] = assay: Induction of apoptosis in mouse NFS60 cells assessed as induction of cell shape loss by phase contrast inverted fluorescence microscopy; type: functional, cell-based
# MCF7 [19] = assay: Induction of apoptosis in human MCF7 cells assessed as caspase 3/7 activity using DEVD aminoluciferin as substrate at IC50 after 24 hrs […] relative to control; type: functional
# Outline: (§4)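 Caspase 3/7 activation measured with Caspase-Glo 3/7 kit using a luminogenic caspase-cleavable substrate. […] Reported as percent activation, mean ± SEM.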
# HepG2 [20] = assay: Induction of apoptosis in human HepG2 cells assessed as induction of cell shrinkage by phase contrast inverted fluorescence microscopy; type: functional, cell-based
# [21] = Selectivity index, ratio of IC50 for human WI38 cells to IC50 for human MCF7 cells; type: toxicity; conditions: WI38 cells versus MCF7 cells, read-out: Ratio IC50; outline: as §3
# HepG2 [22] = assay: Induction of apoptosis in human HepG2 cells assessed as caspase 3/7 activity using DEVD aminoluciferin as substrate at IC50 after 24 hrs by fluorescence assay relative to control; type: functional; outline: as §4
# MCF7 [23] = assay: Induction of apoptosis in human MCF7 cells assessed as induction of cell shape loss by phase contrast inverted fluorescence microscopy; type: functional, cell-based
# MCF7 [24] = assay: Induction of caspase-independent apoptosis in human MCF7 cells assessed as AIF1 release level using tetramethylbenzidine as substrate incubated for 1 hr by ELISA (reference value: 2.28 +/- 0.06 ng/ml); type: functional; outline: as §1
# NFS-60 [25] = assay: Induction of apoptosis in mouse NFS60 cells assessed as late apoptotic cells level at IC50 incubated for 72 hrs by annexin V/propidium iodide staining based flow cytometry (reference value: 0.01%); type: functional
# MCF7 [26] = assay: Induction of apoptosis in human MCF7 cells assessed as total apoptotic cells at IC50 incubated for 72 hrs by annexin V/propidium iodide staining based flow cytometry (reference value: 0.48 +/- 0.01%); type: functional
# HepG2 [27] = assay: Cytotoxicity against human HepG2 cells assessed as cell growth inhibition incubated for 72 hrs by MTT assay; type: functional, cell-based; conditions: HepG2, 72 h; outline: as §2
# HepG2 [28] = assay: Induction of apoptosis in human HepG2 cells assessed as total apoptotic cells at IC50 incubated for 72 hrs by annexin V/propidium iodide staining based flow cytometry (reference value: 0.169 +/- 0.02%); type: functional
# NFS-60 [29] = assay: Induction of apoptosis in mouse NFS60 cells assessed as early apoptotic cells level at IC50 incubated for 72 hrs by annexin V/propidium iodide staining based flow cytometry (reference value: 0.46%); type: functional
# NFS-60 [30] = assay: Induction of apoptosis in mouse NFS60 cells assessed as necrotic cells level at IC50 incubated for 72 hrs by annexin V/propidium iodide staining based flow cytometry (reference value: 0.01%); type: functional
# NFS-60 [31] = assay: Induction of apoptosis in mouse NFS60 cells assessed as total apoptotic cells at IC50 incubated for 72 hrs by annexin V/propidium iodide staining based flow cytometry (reference value: 0.495 +/- 0.01%); type: functional
# NFS-60 [32] = assay: Induction of apoptosis in mouse NFS60 cells assessed as caspase 3/7 activity using DEVD aminoluciferin as substrate at IC50 after 24 hrs […] relative to control; type: functional; outline: as §4
# HepG2 [33] = assay: Induction of apoptosis in human HepG2 cells assessed as early apoptotic cells level at IC50 incubated for 72 hrs by annexin V/propidium iodide staining based flow cytometry (reference value: 0.05%); type: functional
smiles,measurement,setting,value
O=C(OC1(C(=O)Nc2ccc([N+](=O)[O-])cc2)CCCCC1)c1ccc([N+](=O)[O-])cc1,Activity,NFS-60 [1],2.44 ng/mL
same,Activity,MCF7 [2],Active
same,Activity,HepG2 [3],1.28 ng/mL
same,Activity,HepG2 [4],20.78%
same,Activity,NFS-60 [5],Active
same,Activity,HepG2 [6],18.43%
same,Activity,MCF7 [7],1.96%
same,IC50,NFS-60 [8],7.7 nM
same,Activity,MCF7 [9],20.439%
same,IC50,MCF7 [10],8.7 nM
same,Ratio IC50,[11],98.831
same,Ratio IC50,MCF7 [12],2 - 4
same,Activity,MCF7 [13],25.02%
same,Activity,HepG2 [14],Active
same,Activity,MCF7 [15],18.31%
same,Activity,MCF7 [16],24.065%
same,Activity,MCF7 [17],54.7%
same,Activity,NFS-60 [18],Active
same,Activity,MCF7 [19],50.94%
same,Activity,HepG2 [20],Active
same,selectivity ratio,[21],87.5
same,Activity,HepG2 [22],50.68%
same,Activity,MCF7 [23],Active
same,Activity,MCF7 [24],2.34 ng/mL
same,Activity,NFS-60 [25],17.56%
same,Activity,MCF7 [26],44.505%
same,IC50,HepG2 [27],14.1 nM
same,Activity,HepG2 [28],41.815%
same,Activity,NFS-60 [29],2.41%
same,Activity,NFS-60 [30],24.58%
same,Activity,NFS-60 [31],41.795%
same,Activity,NFS-60 [32],49.59%
same,Activity,HepG2 [33],1.95%
O=C(Cc1ccccc1)OC1(C(=O)Nc2ccc([N+](=O)[O-])cc2)CCCCC1,Activity,NFS-60 [1],2.41 ng/mL
same,Activity,MCF7 [2],Active
same,Activity,HepG2 [3],1.23 ng/mL
same,Activity,HepG2 [4],26.59%
same,Activity,NFS-60 [5],Active
same,Activity,HepG2 [6],6.0649%
same,Activity,MCF7 [7],7.06%
same,IC50,NFS-60 [8],8.1 nM
same,Activity,MCF7 [9],22.09%
same,IC50,MCF7 [10],7.7 nM
same,Ratio IC50,[11],5.419
same,Ratio IC50,MCF7 [12],2 - 4
same,Activity,MCF7 [13],13.14%
same,Activity,HepG2 [14],Active
same,Activity,MCF7 [15],20.57%
same,Activity,MCF7 [16],11.885%
same,Activity,MCF7 [17],59.23%
same,Activity,NFS-60 [18],Active
same,Activity,MCF7 [19],43.04%
same,Activity,HepG2 [20],Active
same,selectivity ratio,[21],5.7
same,Activity,HepG2 [22],47.64%
same,Activity,MCF7 [23],Active
same,Activity,MCF7 [24],2.33 ng/mL
same,Activity,NFS-60 [25],18.21%
same,Activity,MCF7 [26],33.98%
same,IC50,HepG2 [27],14.2 nM
same,Activity,HepG2 [28],33.485%
same,Activity,NFS-60 [29],5.65%
same,Activity,NFS-60 [30],14.8%
same,Activity,NFS-60 [31],34.129%
same,Activity,NFS-60 [32],45.41%
same,Activity,HepG2 [33],2.74%
O=C(OC1(C(=O)Nc2ccc([N+](=O)[O-])cc2)CCCCC1)C(O)c1ccccc1 (centres undefined),Activity,NFS-60 [1],2.47 ng/mL
same,Activity,MCF7 [2],Active
same,Activity,HepG2 [3],1.305 ng/mL
same,Activity,HepG2 [4],41.88%
same,Activity,NFS-60 [5],Active
same,Activity,HepG2 [6],6.055%
same,Activity,MCF7 [7],3.76%
same,IC50,NFS-60 [8],7.8 nM
same,Activity,MCF7 [9],30.785%
same,IC50,MCF7 [10],5.01 nM
same,Ratio IC50,[11],10.82
same,Ratio IC50,MCF7 [12],2 - 4
same,Activity,MCF7 [13],23.42%
same,Activity,HepG2 [14],Active
same,Activity,MCF7 [15],28.9%
same,Activity,MCF7 [16],22.345%
same,Activity,MCF7 [17],43.92%
same,Activity,NFS-60 [18],Active
same,Activity,MCF7 [19],55.04%
same,Activity,HepG2 [20],Active
same,selectivity ratio,[21],16.8
same,Activity,HepG2 [22],53.64%
same,Activity,MCF7 [23],Active
same,Activity,MCF7 [24],2.36 ng/mL
same,Activity,NFS-60 [25],22.89%
same,Activity,MCF7 [26],53.129%
same,IC50,HepG2 [27],7.7 nM
same,Activity,HepG2 [28],48.905%
same,Activity,NFS-60 [29],2.12%
same,Activity,NFS-60 [30],21.74%
same,Activity,NFS-60 [31],44.185%
same,Activity,NFS-60 [32],52.835%
same,Activity,HepG2 [33],3.14%
